Measurements: ChEMBL document CHEMBL1914423, “New imidazo[2,1-b]thiazole derivatives: synthesis, in vitro anticancer evaluation, and in silico studies” (Eur J Med Chem, 2011)

Legend:
Format in all cases: functional
[1] = tested on: IGROV-1; assay: Anticancer activity against human IGROV1 cells after 48 hrs by SRB assay; details: IGROV-1, 48 h
Outline: (§1)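 NCI five-dose screen. Cells in RPMI 1640 with 5% FBS and 2 mM L-glutamine, seeded at 5000–40,000 cells/well according to doubling time, then pre-incubated 24 h at 37 °C in 5% CO2. Drugs dissolved in DMSO, five concentrations by 10-fold or 1/2-log dilution. Cells fixed with TCA, SRB-stained, A515 read. IC50 solved from [(Ti−Tz)/(C−Tz)]×100 = 50.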

[2] = tested on: OVCAR-3; assay: Anticancer activity against human OVCAR3 cells after 48 hrs by SRB assay; details: OVCAR-3, 48 h
[3] = tested on: A498; assay: Anticancer activity against human A498 cells after 48 hrs by SRB assay; details: A498, 48 h; outline: as §1
[4] = tested on: SNB-75; assay: Anticancer activity against human SNB75 cells after 48 hrs by SRB assay; details: SNB-75, 48 h
[5] = tested on: CCRF-CEM; assay: Anticancer activity against human CCRF-CEM cells after 48 hrs by SRB assay; outline: as §1
[6] = tested on: SN12C; assay: Anticancer activity against human SN12C cells after 48 hrs by SRB assay
[7] = tested on: SNB-19; assay: Anticancer activity against human SNB19 cells after 48 hrs by SRB assay; details: SNB-19, 48 h
[8] = tested on: EKVX; assay: Anticancer activity against human EKVX cells after 48 hrs by SRB assay; outline: as §1
[9] = tested on: HL-60(TB); assay: Anticancer activity against human HL-60(TB) cells after 48 hrs by SRB assay; details: HL-60, 48 h
Outline: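 NCI-60 five-dose screen. Cells grown in RPMI 1640 with 5% FBS and 2 mM L-glutamine, seeded at 5000–40,000 cells/well, and held 24 h at 37 °C and 5% CO₂ before drug. DMSO stocks were diluted into five concentrations (10-fold or ½-log steps). Settled suspension cells were fixed with cold TCA, SRB-stained, and read at 515 nm. […] was taken where [(Ti−Tz)/(C−Tz)]×100 = 50.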

[10] = Anticancer activity against human Hs 578T cells after 48 hrs by SRB assay; outline: as §1
[11] = tested on: NCI-H322M; assay: Anticancer activity against human NCI-H322M cells after 48 hrs by SRB assay
[12] = tested on: OVCAR-8; assay: Anticancer activity against human OVCAR8 cells after 48 hrs by SRB assay; details: OVCAR-8, 48 h
[13] = tested on: UACC-257; assay: Anticancer activity against human UACC257 cells after 48 hrs by SRB assay; details: UACC-257, 48 h
Outline: (§2)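 NCI-60 five-dose mode: cells in RPMI 1640 with 5% FBS and 2 mM glutamine, plated at 5000–40,000 cells/well, and preincubated 24 h, with time-zero plates TCA-fixed. Drug given at five concentrations (10-fold or ½-log serial dilutions). Cold TCA fixation 60 min at 4 °C, SRB stain, Tris solubilization, A515. IC50 taken where [(Ti−Tz)/(C−Tz)]×100 = 50.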

[14] = tested on: KM12; assay: Anticancer activity against human KM12 cells after 48 hrs by SRB assay; details: KM12, 48 h; outline: as §1
[15] = tested on: DU-145; assay: Anticancer activity against human DU145 cells after 48 hrs by SRB assay; details: DU-145, 48 h; outline: as §1
[16] = tested on: PC-3; assay: Anticancer activity against human PC3 cells after 48 hrs by SRB assay; details: PC-3, 48 h
[17] = tested on: UO-31; assay: Anticancer activity against human UO31 cells after 48 hrs by SRB assay; details: UO-31, 48 h; outline: as §2
[18] = tested on: A549; assay: Anticancer activity against human A549 cells after 48 hrs by SRB assay; details: A549, 48 h; outline: as §1
[19] = tested on: MOLT-4; assay: Anticancer activity against human MOLT4 cells after 48 hrs by SRB assay; details: MOLT-4, 48 h
[20] = tested on: NCI-H23; assay: Anticancer activity against human NCI-H23 cells after 48 hrs by SRB assay; details: NCI-H23, 48 h
[21] = tested on: HCT-116; assay: Anticancer activity against human HCT116 cells after 48 hrs by SRB assay; details: HCT-116, 48 h; outline: as §1
[22] = tested on: SF-295; assay: Anticancer activity against human SF295 cells after 48 hrs by SRB assay; details: SF-295, 48 h
[23] = tested on: HCC 2998; assay: Anticancer activity against human HCC2998 cells after 48 hrs by SRB assay; details: HCC 2998, 48 h; outline: as §1
[24] = tested on: T47D; assay: Anticancer activity against human T47D cells after 48 hrs by SRB assay; outline: as §2
[25] = tested on: NCI-H226; assay: Anticancer activity against human NCI-H226 cells after 48 hrs by SRB assay; details: NCI-H226, 48 h
[26] = tested on: SR; assay: Anticancer activity against human SR cells after 48 hrs by SRB assay; outline: as §2
[27] = tested on: TK-10; assay: Anticancer activity against human TK10 cells after 48 hrs by SRB assay; details: TK-10, 48 h; outline: as §2
[28] = read-out: LC50 (the source's name)

For `COc1cccc(-c2nc3sccn3c2-c2ccnc(NCCNC(=O)Nc3cccc(C(F)(F)F)c3)n2)c1`, the GI50 [1] was 3.32 µM, the TGI [1] was 21.8 µM and the CC50 [1, 28] was greater than 100 µM. For the same compound, the GI50 [2] was 4.22 µM, the TGI [2] was 20.3 µM and the CC50 [2, 28] was greater than 100 µM. The GI50 [3] was 2.44 µM, the TGI [3] was 17.5 µM and the CC50 [3, 28] was greater than 100 µM. It also gave a GI50 [4] of 3.41 µM, a TGI [4] of 21.7 µM and a CC50 [4, 28] greater than 100 µM. The GI50 [5] was 8.43 µM, the TGI [5] was greater than 100 µM and the CC50 [5, 28] was greater than 100 µM. The GI50 [6] was 4.03 µM, the TGI [6] was 26.5 µM and the CC50 [6, 28] was greater than 100 µM. It also gave a GI50 [7] of 7.77 µM, a TGI [7] greater than 100 µM and a CC50 [7, 28] greater than 100 µM. It also gave a GI50 [8] of 3.55 µM, an LC50 [8] greater than 100 µM and a TGI [8] of 59.6 µM. It also gave a GI50 [9] of 2.92 µM, an LC50 [9] greater than 100 µM and a TGI [9] of 7.43 µM. For the same compound, the GI50 [10] was 3.15 µM, the TGI [10] was 29 µM and the CC50 [10, 28] was greater than 100 µM. For the same compound, the GI50 [11] was 7.23 µM, the TGI [11] was greater than 100 µM and the CC50 [11, 28] was greater than 100 µM. It also gave a GI50 [12] of 3.28 µM, a TGI [12] of 9.79 µM and a CC50 [12, 28] of 66.2 µM. The GI50 [13] was 4.34 µM, the TGI [13] was 16.5 µM and the CC50 [13, 28] was 65.9 µM. The GI50 [14] was 3.36 µM, the TGI [14] was 10.1 µM and the CC50 [14, 28] was 39.3 µM. The GI50 [15] was 5.13 µM, the TGI [15] was 95.5 µM and the CC50 [15, 28] was greater than 100 µM. For the same compound, the GI50 [16] was 2.47 µM, the TGI [16] was 11.9 µM and the CC50 [16, 28] was greater than 100 µM. It also gave a GI50 [17] of 2.88 µM, a TGI [17] of 24.8 µM and a CC50 [17, 28] greater than 100 µM. It also gave a GI50 [18] of 3.82 µM, an LC50 (concentration giving 50% net tumour cell kill) [18] greater than 100 µM and a TGI [18] of 17.1 µM. It also gave a GI50 [19] of 3.27 µM, a TGI [19] of 9.94 µM and a CC50 [19, 28] greater than 100 µM. It also gave a GI50 [20] of 3.42 µM, an LC50 (50% lethal concentration) [20] greater than 100 µM and a TGI [20] of 76.9 µM. It also gave a GI50 [21] of 3.45 µM, a TGI [21] of 11.6 µM and a CC50 [21, 28] greater than 100 µM. For the same compound, the GI50 [22] was 2.8 µM, the TGI [22] was 14.9 µM and the CC50 [22, 28] was greater than 100 µM. The GI50 [23] was 3.75 µM, the TGI [23] was 18.7 µM and the CC50 [23, 28] was greater than 100 µM. For the same compound, the GI50 [24] was 3.77 µM, the TGI [24] was 13.8 µM and the CC50 [24, 28] was 61 µM. The GI50 [25] was 4.58 µM, the LC50 (concentration killing 50% of tumour cells) [25] was greater than 100 µM and the TGI [25] was 68.6 µM. The GI50 [26] was 3.75 µM, the TGI [26] was 29.7 µM and the CC50 [26, 28] was greater than 100 µM. It also gave a GI50 [27] of 3.6 µM, a TGI [27] of 18.8 µM and a CC50 [27, 28] greater than 100 µM.
